# HSF1 activator: increases HSF-1 driven luciferase reporter signal; NIH3T3-HGL HSF-1 luciferase reporter, MG132, 8 h; 100% = twice DMSO control signal; 1.7% of 300,000 active; activation, % at 9 µM;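 active = mean replicate activation of at least 50% with a set share of replicates each reaching 50%; inconclusive = only one of those two conditions met; inactive = mean below 50% and too few replicates reaching it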
# CaV13 ICDI inh: Disruptors of the CACNA1D IQ motif to Ca2+-dependent inactivation inhibitor domain association, primary screening, Förster resonance energy transfer in intact living …; HEK cells, CFP/YFP FRET ICDI-IQ, plate reader, 10 min; percent FRET-ratio fall versus neutral wells; inhibition, % at 12.3 µM; 0.098% of 340,000 active;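 active = mean replicate inhibition of at least 30% and at least 1% of replicates passing that level; inconclusive = only one of the two criteria is met; inactive = neither criterion is met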
# PfHsp90 yeast 2: growth inhibition of yeast expressing Plasmodium Hsp90; 0.32% of 310,000 active; inhibition, % at 9.4 µM; S. cerevisiae expressing PfHsp90, BacTiter-Glo ATP, 48 h; yeast lacking PDR1 and PDR3 efflux regulators;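 active = every replicate shows inhibition above about 80%, whatever the replicate mean, limit read from the data; inconclusive = mean inhibition reaches the set limit but some replicate falls short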
# T cruzi repl: blocks replication of Trypanosoma cruzi; inhibition, % (concentration not given with the values); 1.4% of 300,000 active; AID 1885; T. cruzi beta-gal in NIH3T3, luminescence, 90 h;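 active = mean inhibition across valid replicates above about 55%, limit read from the data; inconclusive = mean below that limit but half or more replicates reach it; inactive = mean below it, under half of replicates reach it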;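 note: signal also drops with host cell toxicity which is not excluded here; higher percent means less beta-gal luminescence so fewer parasites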
#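 assay system = mouse NIH/3T3 fibroblasts infected with β-gal-expressing T. cruzi Tulahuen C4 | input = 5,000 NIH/3T3 host cells per well | buffer or medium = DMEM plus 2% FBS | timing = 3 h host attachment, then at least 90 h co-culture | measured by = GalScreen luminescence, 60 min | evaluation = luminescence reflecting intracellular parasite burden, expressed as percent inhibition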
# PvdQ acylase: P. aeruginosa PvdQ acylase inhibition. purified PvdQ acylase, fluorescence plate reader. inhibition, % at 10 µM. 0.063% of 340,000 active. AID 488965; in the data active = inhibition above about 30%, passing the limit was not always enough; inconclusive = no clear call, values can overlap the other calls
# Glyco luc inh: blocks N-linked glycosylation in D54 reporter cells | D54 ERlucT glycosylation luciferase reporter, 24 h; percent of 100 nM tunicamycin response | reporter increase, % at 12.5 µM | 0.23% of 360,000 active | AID 588692;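 active = mean luciferase reporter signal, scaled so untreated is 0 and the glycosylation-blocking control 100, at or above a set limit in every replicate; inconclusive = mean reaches the limit but not every replicate does; inactive = mean below the limit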;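 note: luciferase carries N-glycosylation sites so blocking glycosylation raises the light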
# Numbers stand for hits; – = inactive; ? = inconclusive; · = not tested or not shown; + = active, no number. Sampled rows, rich in hits. Any-hit rate of the full collection: about 3%.
SMILES,HSF1 activator,CaV13 ICDI inh,PfHsp90 yeast 2,T cruzi repl,PvdQ acylase,Glyco luc inh
COc1cc(OC)c(OC)cc1CNCCc1ccc(OC)c(OC)c1,–,–,·,–,–,–
CCOC(=O)C1=C(C(=O)OCC)C2(c3ccccc3)c3ccccc3C1(C)N2C (centres undefined),·,–,·,·,·,·
O=[N+]([O-])c1oc2ccc3ccccc3c2c1CCO,–,–,136,·,–,–
CC(=O)c1ccccc1NC(=O)C1C2CCC(O2)C1C(=O)O (centres undefined),68,·,·,–,·,·
Cc1nc2ccccc2c(=O)n1-c1cc([N+](=O)[O-])cc([N+](=O)[O-])c1,–,–,–,55,–,–
COc1cc(OC)c(OC)cc1CNCCc1ccc(F)cc1,–,–,–,63,–,–
CNC(=O)c1cccn(Cc2cc(C(F)(F)F)cc(C(F)(F)F)c2)c1=O,–,–,–,–,–,–
ClCCN(CCCl)c1ccc(-n2cnc3c(Cl)ncnc32)cc1,·,–,–,·,–,–
Cc1ccc2nc(-c3ccc(CN4CCC(n5c(=O)[nH]c6cc(Cl)ccc65)CC4)cc3)c(-c3ccccc3)nc2c1,·,–,·,·,·,·
CCOc1ccc(CNCCc2ccc3c(c2)OCO3)cc1,–,–,–,67,–,–
CC(C)CN1Cc2ccccc2-n2nncc2C1,·,–,·,·,·,–
CNC(=O)C[C@H]1CC[C@@H]2NC[C@H](O)COC[C@H]2O1,·,–,·,·,·,·
COc1ccc(CNCCc2ccc(Cl)cc2)c(OC)c1OC,–,–,–,64,–,–
O=C(NCCN1CCC2(CC1)C(=O)NCN2c1ccccc1)c1cccc(F)c1,·,–,·,·,·,·
Fc1ccccc1N1CCN(Cc2c(F)cccc2F)CC1,–,–,–,–,–,–
CCC1(CCC(C)C)C(=O)NC(=O)N(c2ccccc2)C1=O (centres undefined),·,–,·,·,·,·
COC(=O)[C@@H]1N=C(c2ccc(OC)cc2)O[C@]12C(=O)N(C)c1cccc(Cl)c12,·,–,·,·,·,·
COc1ccc(CC(C)Nc2cccc(F)c2)cc1 (centres undefined),–,–,–,–,36,–
O=C1NC2C(O)C(O)C(O)C(O)C2c2cc3c(c(O)c21)OCO3 (centres undefined),89,–,–,·,–,–
Cc1oc(-c2ccccc2Cl)nc1CN1C(=O)CN=C(c2ccccc2)c2ccccc21,95,–,–,–,–,–
COc1ccc(N2CCN(CCc3ccncc3)CC2)cc1,–,–,–,–,–,–
CCOC(=O)c1cc2cc(OC)ccc2n1C1CCN(Cc2ccccc2)CC1,·,–,·,·,·,·
Cc1cc(N2CCNC[C@H]2C)ccc1N1CCN[C@H](C)C1,·,–,·,·,·,·
O=C(NCCN1CCC2(CC1)C(=O)NCN2c1ccccc1)c1cccc2c1-c1ccccc1C2=O,·,–,·,·,·,·
CN1C(=O)C(=Cc2sc(=O)n(-c3ccccc3)c2N2CCCCC2)C(=O)N(C)C1=O,67,–,–,–,–,–
SMILES,HSF1 activator,CaV13 ICDI inh,PfHsp90 yeast 2,T cruzi repl,PvdQ acylase,Glyco luc inh
COC(=O)[C@@H]1[C@@H](C(=O)OC)C2(c3ccccc3-c3ccccc32)N(c2ccc(Cl)cc2)N1C#N,–,·,–,56,–,–
O=c1[nH]sc2cc(F)ccc12,–,–,–,87,–,–
O=C(NCCN1CCC2(CC1)C(=O)NCN2c1ccccc1)c1cccnc1Cl,·,–,·,·,·,·
O=C(CN1CC=C(c2ccccc2)CC1)NC(=O)NC1CCCCC1,·,–,·,·,–,–
O=[N+]([O-])c1ccc(CNCCc2ccccc2)cc1,–,–,–,59,–,–
CC(C)c1ccc(N2C(=O)NC(=O)/C(=C/C=C/c3ccco3)C2=O)cc1,–,–,–,–,–,?
CCc1ccc(CN2CCN(Cc3ccc(SC)cc3)CC2)cc1,–,–,–,70,–,–
COC(=O)[C@@H]1C[C@H]1[C@@H](NP(=O)(c1ccccc1)c1ccccc1)c1ccccc1,–,–,–,–,–,32
COc1ccc2ccc(O)c(CN3CC=C(c4ccccc4)CC3)c2c1,201,–,–,–,–,–
COc1ccc(OC)c(N2C(=O)NC(=O)/C(=C\c3ccc([N+](=O)[O-])s3)C2=O)c1,–,–,91,?,–,–
O=C1NCN(c2ccccc2)C12CCN(C(c1nnnn1C1CCCCC1)C1CC1)CC2 (centres undefined),·,–,·,·,·,–
Clc1ccc(NC2=NCCCS2)cc1Cl,–,–,–,55,–,–
CCc1ccc(CNCCc2ccc(F)cc2)cc1,–,–,–,59,–,–
CC12CC(c3ccccc3O1)C(C(=O)OCc1ccccc1)C(=O)N2 (centres undefined),–,99,–,–,–,–
COc1cccc(OCc2cc(C(=O)N3C[C@H]4C[C@@H](C3)c3cccc(=O)n3C4)no2)c1,73,–,–,–,–,–
CNC(=O)c1cccn(Cc2ccc(C(F)(F)F)cc2)c1=O,–,–,–,–,–,34
COc1ccc(CCNCc2ccncc2)cc1OC,–,–,–,–,–,–
O=C1NC2C(=CC(O)C(O)C2O)c2cc3c(c(O)c21)OCO3 (centres undefined),·,–,–,·,–,–
CCCCC(CC)CNCC(O)c1ccccc1 (centres undefined),–,–,–,78,–,–
CC1=C(O)C(=O)C=C2C1=CC=C1C2(C)CCC2(C)C3CC(C)(C(=O)O)CCC3(C)CCC12C (centres undefined),·,–,125,·,–,–
COC(=O)C1=C(c2cc3ccccc3s2)C[C@@H]2CC[C@H]1N2C(=O)NCc1ccc(C(F)(F)F)cc1,–,–,–,57,–,–
O=C(NCCN1CCC2(CC1)C(=O)NCN2c1ccccc1)c1ccc(F)c(F)c1,·,–,·,·,·,·
COc1ccc(N2CCN(C(CNC(=O)Oc3ccccc3)c3cccnc3)CC2)cc1 (centres undefined),–,–,–,62,–,–
CN1c2ccc([N+](=O)[O-])cc2CC2(C(=O)NC(=O)N(c3ccccc3)C2=O)C1c1ccccc1 (centres undefined),–,–,–,72,–,–
O=C1CN=C(c2ccccc2)c2ccccc2N1Cc1ccc(C(F)(F)F)cc1,–,–,–,–,–,–
CN1CCc2cc(O)cc3c2[C@H]1Cc1ccc(O)c(O)c1-3,78,–,–,–,–,–
CCCCn1c(C)c(C(=O)OCC)c2c(CN3CCCC3)c(O)ccc21,–,–,–,–,–,–
CCOC(=O)c1ccc(-[n+]2c(-c3ccccc3)cc(-c3ccccc3)cc2-c2ccccc2)cc1,–,·,–,65,–,·
CC(C)Nc1ccc(Nc2ccccc2)cc1,–,–,–,56,–,–
O=c1[nH]c2cc(Cl)ccc2n1C1CCN(Cc2ccc(-c3nc4ccccc4nc3-c3ccccc3)cc2)CC1,·,–,·,·,·,·

# Assay outcomes: PubChem BioAssay, Broad Institute
